Assay results taken from ChEMBL document CHEMBL1240472, “Hypervalent iodine(III) mediated synthesis of novel unsymmetrical 2,5-disubstituted 1,3,4-oxadiazoles as antibacterial and antifungal agents” (2010).
In brackets after ≈: the same amount, converted by molar mass.

Assays:
Aspergillus niger = assay: Antimicrobial activity against Aspergillus niger assessed as inhibition of mycelial growth by poisoned food method; assay type: functional; also: test concentration or dose not given here
Staphylococcus aureus [1] = assay: Antimicrobial activity against Staphylococcus aureus MTCC 96 […]; assay type: functional
Escherichia coli [2] = assay: Antimicrobial activity against Escherichia coli MTCC 1652 by […]; assay type: functional
Escherichia coli [3] = assay: Antimicrobial activity against Escherichia coli MTCC 1652 by microdilution assay; assay type: functional; conditions: in the assay text read “macrodilution” for “microdilution”
In short: (§1)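 MIC determined in µg/ml by the macrodilution method, only for compounds active in the primary diffusion screen. Results are means of three replicates.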

Pseudomonas aeruginosa [4] = assay: Antimicrobial activity against Pseudomonas aeruginosa MTCC 741 after 24 hrs by […]; assay type: functional
In short: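 Agar well diffusion assay (8 mm wells). Inhibition zone diameter read in mm, with the well diameter included in the value. Results are means of three replicates.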

Staphylococcus aureus [5] = assay: Antimicrobial activity against Staphylococcus aureus MTCC 96 after by agar well diffusion method; also: test concentration or dose not given here
Pseudomonas aeruginosa [6] = assay: Antimicrobial activity against Pseudomonas aeruginosa MTCC 741 by microdilution assay; assay type: functional; conditions: in the assay text read “macrodilution” for “microdilution”; in short: as §1
Bacillus subtilis [7] = assay: Antimicrobial activity against Bacillus subtilis MTCC 121 […]; assay type: functional
Aspergillus flavus = assay: Antimicrobial activity against Aspergillus flavus assessed as inhibition of mycelial growth by poisoned food method; assay type: functional; also: test concentration or dose not given here
Bacillus subtilis [8] = assay: Antimicrobial activity against Bacillus subtilis MTCC 121 by agar well diffusion method; also: test concentration or dose not given here
For IZ in this document: test concentration or dose not given here.

Structure (SMILES)	inhibition (INH) (Aspergillus niger)	MIC (Staphylococcus aureus [1])	inhibition zone (IZ) (Escherichia coli [2])	MIC (Escherichia coli [3])	inhibition zone (IZ) (Pseudomonas aeruginosa [4])	inhibition zone (IZ) (Staphylococcus aureus [5])	MIC (Pseudomonas aeruginosa [6])	MIC (Bacillus subtilis [7])	inhibition (INH) (Aspergillus flavus)	inhibition zone (IZ) (Bacillus subtilis [8])
c1ccc(-c2nnc(-c3cn(-c4ccccc4)nc3-c3ccccc3)o2)cc1	44.4%	64 µg/mL (≈ 176 µM)	14.3 mm	> 128 µg/mL	13.6 mm	20.3 mm	> 128 µg/mL	128 µg/mL (≈ 351 µM)	61.1%	18.6 mm
Clc1ccc(-c2nn(-c3ccccc3)cc2-c2nnc(-c3ccccc3)o2)cc1	55.5%	32 µg/mL (≈ 80.2 µM)	15.6 mm	> 128 µg/mL	13.6 mm	21.6 mm	> 128 µg/mL	64 µg/mL (≈ 160 µM)	44.4%	19.6 mm
Fc1ccc(-c2nn(-c3ccccc3)cc2-c2nnc(-c3ccccc3)o2)cc1	66.6%	128 µg/mL (≈ 335 µM)	14.3 mm	> 128 µg/mL	14.3 mm	18.6 mm	> 128 µg/mL	32 µg/mL (≈ 83.7 µM)	50%	20.6 mm
Brc1ccc(-c2nn(-c3ccccc3)cc2-c2nnc(-c3ccccc3)o2)cc1	61.1%	64 µg/mL (≈ 144 µM)	16.6 mm	128 µg/mL (≈ 289 µM)	14.6 mm	20 mm	> 128 µg/mL	128 µg/mL (≈ 289 µM)	55.5%	18.3 mm
Cc1ccc(-c2nn(-c3ccccc3)cc2-c2nnc(-c3ccccc3)o2)cc1	66.6%	128 µg/mL (≈ 338 µM)	15.6 mm	> 128 µg/mL	13.6 mm	18.3 mm	> 128 µg/mL	16 µg/mL (≈ 42.3 µM)	61.1%	21.6 mm
COc1ccc(-c2nn(-c3ccccc3)cc2-c2nnc(-c3ccccc3)o2)cc1	44.4%	16 µg/mL (≈ 40.6 µM)	16.3 mm	128 µg/mL (≈ 325 µM)	14 mm	22.6 mm	> 128 µg/mL	32 µg/mL (≈ 81.1 µM)	66.6%	20.3 mm
O=[N+]([O-])c1ccc(-c2nn(-c3ccccc3)cc2-c2nnc(-c3ccccc3)o2)cc1	50%	8 µg/mL (≈ 19.5 µM)	15.6 mm	> 128 µg/mL	14.3 mm	23.3 mm	> 128 µg/mL	16 µg/mL (≈ 39.1 µM)	61.1%	21.6 mm
O=[N+]([O-])c1ccc(-n2cc(-c3nnc(-c4ccccc4)o3)c(-c3ccccc3)n2)cc1	66.6%	64 µg/mL (≈ 156 µM)	18.6 mm	128 µg/mL (≈ 313 µM)	15.3 mm	20.6 mm	> 128 µg/mL	8 µg/mL (≈ 19.5 µM)	66.6%	24.3 mm
COc1ccc(-c2nn(-c3ccc([N+](=O)[O-])cc3)cc2-c2nnc(-c3ccccc3)o2)cc1	55.5%	8 µg/mL (≈ 18.2 µM)	20.6 mm	64 µg/mL (≈ 146 µM)	18.6 mm	24.3 mm	64 µg/mL (≈ 146 µM)	8 µg/mL (≈ 18.2 µM)	50%	23.6 mm
O=[N+]([O-])c1ccc(-n2cc(-c3nnc(-c4ccccc4)o3)c(-c3ccc(F)cc3)n2)cc1	44.4%	32 µg/mL (≈ 74.9 µM)	20 mm	64 µg/mL (≈ 150 µM)	16.6 mm	21.3 mm	128 µg/mL (≈ 299 µM)	8 µg/mL (≈ 18.7 µM)	55.5%	24.3 mm
O=[N+]([O-])c1ccc(-c2nn(-c3ccc([N+](=O)[O-])cc3)cc2-c2nnc(-c3ccccc3)o2)cc1	55.5%	16 µg/mL (≈ 35.2 µM)	18.3 mm	128 µg/mL (≈ 282 µM)	14.6 mm	22.6 mm	> 128 µg/mL	8 µg/mL (≈ 17.6 µM)	44.4%	23.6 mm
O=C(O)c1cn(C2CC2)c2cc(N3CCNCC3)c(F)cc2c1=O [CIPROFLOXACIN]	–	5 µg/mL (≈ 15.1 µM)	–	5 µg/mL (≈ 15.1 µM)	22 mm	26 mm	5 µg/mL (≈ 15.1 µM)	5 µg/mL (≈ 15.1 µM)	–	24 mm
OC(Cn1cncn1)(Cn1cncn1)c1ccc(F)cc1F [FLUCONAZOLE]	81.1%	–	–	–	–	–	–	–	77.7%	–
